Source: publication PMC7760462 (ACS Central Science, 2020)
Converted amounts (≈) assume the structure as drawn.

Experiments:
[1] = test system: bacteria exposed to subinhibitory concentrations; experiment: Resistance test by serial passage; assay type: cell-based
RAW 264.7 macrophages = experiment: MTT cell viability assay; assay type: cell-based; details: Mus musculus, RAW264.7, 24 h, read-out: IC50, RAW
VRE (ATCC51858) = experiment: Antimicrobial activity against extracellular bacteria; assay type: cell-based, vancomycin-resistant enterococci; details: Enterococcus, 18 h, read-out: extracellular MIC, VRE
MRSA (USA100) = experiment: as above; assay type: cell-based, methicillin-resistant Staphylococcus aureus; details: Staphylococcus aureus, MRSA|USA100, 18 h, read-out: extracellular MIC, MRSA
[2] = test system: kidney of MRSA-infected mice; experiment: Kidney histology analysis; assay type: in vivo, mice (CD1-IGS); details: 72 h after infection (Figure 5e)
Method in brief: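 Mice were infected with MRSA USA100 (2 × 10^7 CFU) by tail-vein injection at 0 h. They received intraperitoneal PBS, vancomycin (100 mg/kg), test compound (72 mg/kg) or unconjugated polypeptide (50 mg/kg, molar equivalent) at 24 and 36 h. Mice were sacrificed at 72 h, and kidneys were H&E-stained for granulomatous foci, immune-cell infiltration and tubular necrosis.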

[3] = by previous studies; cited from earlier work
S. aureus (ATCC12608) = experiment: Characterization of cell wall inhibition by SEM; assay type: cell-based, Staphylococcus aureus; details: S. aureus treated 12 h at drug/bacteria ratio equivalent to MIC determination
Method in brief: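 S. aureus ATCC12608 was treated with the test compound, with PBS, free vancomycin and the unconjugated polypeptide as comparators. Cell wall morphology was then examined by scanning electron microscopy.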

SMILES: CN[C@H](CC(C)C)C(=O)N[C@H]1C(=O)N[C@@H](CC(N)=O)C(=O)N[C@H]2C(=O)N[C@H]3C(=O)N[C@H](C(=O)N[C@H](C(=O)O)c4cc(O)cc(O)c4-c4cc3ccc4O)[C@H](O)c3ccc(c(Cl)c3)Oc3cc2cc(c3O[C@@H]2O[C@H](CO)[C@@H](O)[C@H](O)[C@H]2O[C@H]2C[C@](C)(N)[C@H](O)[C@H](C)O2)Oc2ccc(cc2Cl)[C@H]1O [Van, vancomycin]
- resistance induction, change in MIC ([1]; over/after 20 passages at subinhibitory concentration): tripling
- resistance induction, change in MIC ([1]; within 5 passages at subinhibitory concentration): MIC doubling
- IC50 (RAW 264.7 macrophages): > 706 µM
- MIC (VRE (ATCC51858)): 176 µM (≈ 255 µg/mL)
- MIC (MRSA (USA100)): 0.69 µM (≈ 1 µg/mL)
- granulomatous foci in kidney (H&E) [2]: almost no granulomatous foci
- serum Cmax [3]: ~50 µg/mL
- cell wall appearance by SEM (S. aureus (ATCC12608)): damaged bacterial cell wall
